# Laboratory results reported in ChEMBL document CHEMBL5724801, “EUbOPEN Chemogenomics Library - Multiplex” (2024).
# Where “and” joins values, the source holds several entries; their conditions need not be identical. Identical values can stand only once.
# Tested on: Fibroblast
# Test: Multiplex assay against human fibroblast
# Assay type: toxicity, cell-based
# Outline: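 Imaging took place on a CQ1 microscope at 37°C and 5% CO2 once compound had been added to live cells stained at seeding with Hoechst33342, BioTracker Green Microtubule Cytoskeleton Dye, MitoTracker Red and Annexin V Alexa Fluor 680. CellPathfinder machine-learning gating classed cells as Hoechst high-intensity objects or normal cells, classed normal cells as having healthy, pyknosed or fragmented nuclei, and classed pyknosed cells as mitotic or apoptotic. Tubulin, mitochondrial-mass and membrane-permeability phenotypes are per cents of the healthy-nucleus cells.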
# [1] = 12 h, 1 µM, compound concentration 1 uM
# [2] = 12 h, 10 µM, compound concentration 10 uM
# [3] = 24 h, 1 µM, compound concentration 1 uM
# [4] = 24 h, 10 µM, compound concentration 10 uM
# [5] = 48 h, 1 µM, compound concentration 1 uM
# [6] = 48 h, 10 µM, compound concentration 10 uM
structure (smiles),measurement,setting,value
CC[C@H](Nc1ncnc2[nH]cnc12)c1nc2cccc(F)c2c(=O)n1-c1ccccc1 [IDELALISIB],Population Apoptotic (%),[1],12.5% and 30.56%
same,Population Fragmented Nuclei (%),[1],8.54% and 3.76%
same,Population Healthy Nuclei (%),[1],58.94% and 76.88%
same,Population Hoechst High Intensity Objects (%),[1],7.17% and 0%
same,Population Membrane Permeable-Phenotype (%),[1],3.45% and 2.8%
same,Population Mitochondria Different-Phenotype (%),[1],10.34% and 11.89%
same,Population Mitotic Cells (%),[1],87.5% and 69.44%
same,Population Normal (%),[1],92.83% and 100%
same,Population Pyknosed Nuclei (%),[1],32.52% and 19.35%
same,Population Tubulin-Different-Phenotype (%),[1],22.76% and 24.48%
same,Total Cell Count,[1],265 and 186
same,Population Apoptotic (%),[2],7.84% and 18.6%
same,Population Fragmented Nuclei (%),[2],13.24% and 8.44%
same,Population Healthy Nuclei (%),[2],63.47% and 72.44%
same,Population Hoechst High Intensity Objects (%),[2],0%
same,Population Membrane Permeable-Phenotype (%),[2],11.51% and 11.04%
same,Population Mitochondria Different-Phenotype (%),[2],16.55% and 16.56%
same,Population Mitotic Cells (%),[2],92.16% and 81.4%
same,Population Normal (%),[2],100%
same,Population Pyknosed Nuclei (%),[2],23.29% and 19.11%
same,Population Tubulin-Different-Phenotype (%),[2],53.24% and 61.96%
same,Total Cell Count,[2],219 and 225
same,Population Apoptotic (%),[3],12.5% and 29.41%
same,Population Fragmented Nuclei (%),[3],8.53% and 9.31%
same,Population Healthy Nuclei (%),[3],69.77% and 82.35%
same,Population Hoechst High Intensity Objects (%),[3],5.84% and 0%
same,Population Membrane Permeable-Phenotype (%),[3],6.11% and 1.79%
same,Population Mitochondria Different-Phenotype (%),[3],3.89% and 7.14%
same,Population Mitotic Cells (%),[3],87.5% and 70.59%
same,Population Normal (%),[3],94.16% and 100%
same,Population Pyknosed Nuclei (%),[3],21.71% and 8.33%
same,Population Tubulin-Different-Phenotype (%),[3],16.67% and 20.24%
same,Total Cell Count,[3],274 and 204
same,Population Apoptotic (%),[4],8.33% and 21.88%
same,Population Fragmented Nuclei (%),[4],9.91% and 5.37%
same,Population Healthy Nuclei (%),[4],73.87% and 79.02%
same,Population Hoechst High Intensity Objects (%),[4],0%
same,Population Membrane Permeable-Phenotype (%),[4],9.15% and 6.79%
same,Population Mitochondria Different-Phenotype (%),[4],15.24% and 12.35%
same,Population Mitotic Cells (%),[4],91.67% and 78.12%
same,Population Normal (%),[4],100%
same,Population Pyknosed Nuclei (%),[4],16.22% and 15.61%
same,Population Tubulin-Different-Phenotype (%),[4],46.95% and 64.2%
same,Total Cell Count,[4],222 and 205
same,Population Apoptotic (%),[5],40.74% and 37.5%
same,Population Fragmented Nuclei (%),[5],8.52% and 5.13%
same,Population Healthy Nuclei (%),[5],81.48% and 90.77%
same,Population Hoechst High Intensity Objects (%),[5],7.22% and 0%
same,Population Membrane Permeable-Phenotype (%),[5],1.36% and 3.39%
same,Population Mitochondria Different-Phenotype (%),[5],11.36% and 3.39%
same,Population Mitotic Cells (%),[5],59.26% and 62.5%
same,Population Normal (%),[5],92.78% and 100%
same,Population Pyknosed Nuclei (%),[5],10% and 4.1%
same,Population Tubulin-Different-Phenotype (%),[5],9.09% and 16.95%
same,Total Cell Count,[5],291 and 195
same,Population Apoptotic (%),[6],25% and 23.81%
same,Population Fragmented Nuclei (%),[6],12.65% and 4.81%
same,Population Healthy Nuclei (%),[6],82.45% and 85.1%
same,Population Hoechst High Intensity Objects (%),[6],0%
same,Population Membrane Permeable-Phenotype (%),[6],3.96% and 10.73%
same,Population Mitochondria Different-Phenotype (%),[6],11.39% and 11.3%
same,Population Mitotic Cells (%),[6],75% and 76.19%
same,Population Normal (%),[6],100%
same,Population Pyknosed Nuclei (%),[6],4.9% and 10.1%
same,Population Tubulin-Different-Phenotype (%),[6],30.2% and 57.06%
same,Total Cell Count,[6],245 and 208
O=S(=O)(c1ccccc1)c1cnc2c(N3CCNCC3)cccc2c1 [INTEPIRDINE],Population Apoptotic (%),[1],50% and 34%
same,Population Fragmented Nuclei (%),[1],23% and 28%
same,Population Healthy Nuclei (%),[1],67% and 47%
same,Population Hoechst High Intensity Objects (%),[1],3% and 4%
same,Population Membrane Permeable-Phenotype (%),[1],0% and 7%
same,Population Mitochondria Different-Phenotype (%),[1],2% and 7%
same,Population Mitotic Cells (%),[1],50% and 65%
same,Population Normal (%),[1],96% and 95%
same,Population Pyknosed Nuclei (%),[1],9% and 24%
same,Population Tubulin-Different-Phenotype (%),[1],26% and 61%
same,Total Cell Count,[1],212 and 148
same,Population Apoptotic (%),[2],75% and 61%
same,Population Fragmented Nuclei (%),[2],22% and 43%
same,Population Healthy Nuclei (%),[2],62% and 40%
same,Population Hoechst High Intensity Objects (%),[2],1% and 6%
same,Population Membrane Permeable-Phenotype (%),[2],1% and 5%
same,Population Mitochondria Different-Phenotype (%),[2],8% and 13%
same,Population Mitotic Cells (%),[2],25% and 38%
same,Population Normal (%),[2],98% and 93%
same,Population Pyknosed Nuclei (%),[2],14% and 16%
same,Population Tubulin-Different-Phenotype (%),[2],44% and 68%
same,Total Cell Count,[2],138 and 136
same,Population Apoptotic (%),[3],54% and 41%
same,Population Fragmented Nuclei (%),[3],16% and 32%
same,Population Healthy Nuclei (%),[3],72% and 44%
same,Population Hoechst High Intensity Objects (%),[3],5% and 0%
same,Population Membrane Permeable-Phenotype (%),[3],2% and 1%
same,Population Mitochondria Different-Phenotype (%),[3],4%
same,Population Mitotic Cells (%),[3],45% and 58%
same,Population Normal (%),[3],94% and 99%
same,Population Pyknosed Nuclei (%),[3],10% and 24%
same,Population Tubulin-Different-Phenotype (%),[3],28% and 59%
same,Total Cell Count,[3],212 and 151
same,Population Apoptotic (%),[4],40% and 91%
same,Population Fragmented Nuclei (%),[4],28% and 39%
same,Population Healthy Nuclei (%),[4],65% and 50%
same,Population Hoechst High Intensity Objects (%),[4],1% and 4%
same,Population Membrane Permeable-Phenotype (%),[4],0% and 3%
same,Population Mitochondria Different-Phenotype (%),[4],7% and 15%
same,Population Normal (%),[4],98% and 95%
same,Population Pyknosed Nuclei (%),[4],6% and 10%
same,Population Tubulin-Different-Phenotype (%),[4],50% and 67%
same,Total Cell Count,[4],152 and 123
same,Population Apoptotic (%),[5],66% and 52%
same,Population Fragmented Nuclei (%),[5],22% and 39%
same,Population Healthy Nuclei (%),[5],69% and 45%
same,Population Hoechst High Intensity Objects (%),[5],5% and 3%
same,Population Membrane Permeable-Phenotype (%),[5],0% and 1%
same,Population Mitochondria Different-Phenotype (%),[5],2%
same,Population Mitotic Cells (%),[5],33% and 48%
same,Population Normal (%),[5],94% and 96%
same,Population Pyknosed Nuclei (%),[5],7% and 15%
same,Population Tubulin-Different-Phenotype (%),[5],34% and 54%
same,Total Cell Count,[5],213 and 170
same,Population Apoptotic (%),[6],63% and 40%
same,Population Fragmented Nuclei (%),[6],23% and 48%
same,Population Healthy Nuclei (%),[6],67% and 38%
same,Population Hoechst High Intensity Objects (%),[6],3% and 6%
same,Population Membrane Permeable-Phenotype (%),[6],1% and 6%
same,Population Mitochondria Different-Phenotype (%),[6],15% and 6%
same,Population Mitotic Cells (%),[6],36% and 60%
same,Population Normal (%),[6],96% and 93%
same,Population Pyknosed Nuclei (%),[6],8% and 12%
same,Population Tubulin-Different-Phenotype (%),[6],47% and 57%
same,Total Cell Count,[6],139 and 125
